≈ marks a conversion by molar mass, not a printed value.
What was measured:
[1] = tested on: Staphylococcus aureus; experiment: (§1) Antibacterial activity against methicillin-resistant Staphylococcus aureus COL infected New Zealand White rabbit aortic valve endocarditis model assessed as decrease in bacterial colony forming unit in kidney at 18 mg/kg, iv dosed every 24 hrs for 4 days (reference value: 4.4 +/- 1.0 log10CFU per gram tissue); type: functional
[2] = tested on: Staphylococcus aureus; experiment: as §1, with “vegetation” for “kidney”, “8.4” for “4.4”, “0.7” for “1.0”; type: functional
[3] = tested on: Staphylococcus aureus; experiment: as §1, with “spleen” for “kidney”, “5.1” for “4.4”, “0.9” for “1.0”; type: functional
[4] = tested on: Staphylococcus aureus; experiment: as §1, with “in spleen” for “in kidney”, “at 25” for “at 18”, “mg/kg, im” for “mg/kg, iv”, “every 8” for “every 24”, “value: 5.1” for “value: 4.4”, “+/- 0.9” for “+/- 1.0”; type: functional; conditions: route intramuscular
[5] = tested on: Staphylococcus aureus; experiment: as §1, with “in vegetation” for “in kidney”, “at 25” for “at 18”, “mg/kg, im” for “mg/kg, iv”, “every 8” for “every 24”, “value: 8.4” for “value: 4.4”, “+/- 0.7” for “+/- 1.0”; type: functional; conditions: route intramuscular
[6] = tested on: Staphylococcus aureus; experiment: as §1, with “at 25” for “at 18”, “mg/kg, im” for “mg/kg, iv”, “every 8” for “every 24”; type: functional; conditions: route intramuscular
[7] = tested on: Oryctolagus cuniculus; experiment: Plasma concentration in Staphylococcus aureus COL infected New Zealand White rabbit aortic valve endocarditis model at 25 mg/kg, im dosed every 8 hrs for 4 days; type: ADME, organism-based; parameters: dose 25 mg/kg, route intramuscular; conditions: in vivo
Procedure, shortened: (§2)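 Rabbits with catheter-induced aortic valve endocarditis received about 1.5 × 10^7 CFU COL iv in 1 ml 0.9% saline 48 h after catheter placement. Dosing started 16–18 h post-infection. Plasma was sampled 1 h post-dose from at least three rabbits per group and assayed by HPLC against plasma standard curves. Each value is the mean of two determinations; detection limit ≤0.5 μg/ml.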

[8] = tested on: Staphylococcus aureus; experiment: as §1, with “in spleen” for “in kidney”, “at 75” for “at 18”, “mg/kg, sc” for “mg/kg, iv”, “every 8” for “every 24”, “value: 5.1” for “value: 4.4”, “+/- 0.9” for “+/- 1.0”; type: functional; conditions: route subcutaneous
[9] = tested on: Staphylococcus aureus; experiment: as §1, with “in vegetation” for “in kidney”, “at 75” for “at 18”, “mg/kg, sc” for “mg/kg, iv”, “every 8” for “every 24”, “value: 8.4” for “value: 4.4”, “+/- 0.7” for “+/- 1.0”; type: functional; conditions: route subcutaneous
[10] = tested on: Staphylococcus aureus; experiment: as §1, with “at 75” for “at 18”, “mg/kg, sc” for “mg/kg, iv”, “every 8” for “every 24”; type: functional; conditions: route subcutaneous
[11] = tested on: Oryctolagus cuniculus; experiment: Plasma concentration in Staphylococcus aureus COL infected New Zealand White rabbit aortic valve endocarditis model at 75 mg/kg, sc dosed every 8 hrs for 4 days; type: ADME, organism-based; parameters: dose 75 mg/kg, route subcutaneous; conditions: in vivo; procedure, shortened: as §2
[12] = tested on: Staphylococcus aureus; experiment: Antibacterial activity against methicillin-resistant Staphylococcus aureus COL; type: functional
[13] = tested on: Oryctolagus cuniculus; experiment: Plasma concentration in Staphylococcus aureus COL infected New Zealand White rabbit aortic valve endocarditis model at 30 mg/kg, iv dosed every 12 hrs for 4 days; type: ADME, organism-based; parameters: dose 30 mg/kg, route intravenous; conditions: in vivo
Procedure, shortened: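 Plasma was drawn 1 h after dosing from at least 3 rabbits and assayed by HPLC. Each value averages two determinations, read from plasma standard curves. The detection limit was ≤0.5 μg/ml.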

[14] = tested on: Staphylococcus aureus; experiment: as §1, with “30” for “18”, “12” for “24”; type: functional
[15] = tested on: Staphylococcus aureus; experiment: as §1, with “spleen” for “kidney”, “30” for “18”, “12” for “24”, “5.1” for “4.4”, “0.9” for “1.0”; type: functional
[16] = Half life in Staphylococcus aureus COL infected New Zealand White rabbit aortic valve endocarditis model at 30 mg/kg, iv dosed every 12 hrs for 4 days; type: ADME, organism-based, Oryctolagus cuniculus; parameters: dose 30 mg/kg, route intravenous; conditions: in vivo
[17] = tested on: Staphylococcus aureus; experiment: as §1, with “vegetation” for “kidney”, “30” for “18”, “12” for “24”, “8.4” for “4.4”, “0.7” for “1.0”; type: functional

## CCCCCCCCCC(=O)N[C@@H](Cc1c[nH]c2ccccc12)C(=O)N[C@H](CC(N)=O)C(=O)N[C@@H](CC(=O)O)C(=O)N[C@@H]1C(=O)NCC(=O)N[C@@H](CCCN)C(=O)N[C@@H](CC(=O)O)C(=O)N[C@H](C)C(=O)N[C@@H](CC(=O)O)C(=O)NCC(=O)N[C@H](CO)C(=O)N[C@@H]([C@H](C)CC(=O)O)C(=O)N[C@@H](CC(=O)c2ccccc2N)C(=O)O[C@@H]1C
[1]
  log10CFU/g: 2.6
[2]
  log10CFU/g: 3.6
[3]
  log10CFU/g: 2.3

## Nc1nc(/C(=N/O)C(=O)N[C@@H]2C(=O)N3C(C(=O)O)=C(/C=C4\CCN([C@@H]5CCNC5)C4=O)CS[C@H]23)ns1 [CEFTOBIPROLE]
[4]
  log10CFU/g: 1.8
[5]
  log10CFU/g: 2.1
[6]
  log10CFU/g: 1.7
[7]
  Cp: 14400 ng/mL

## CC(=O)NC[C@H]1CN(c2ccc(N3CCOCC3)c(F)c2)C(=O)O1 [LINEZOLID]
[8]
  log10CFU/g: 2.9
[9]
  log10CFU/g: 5.9
[10]
  log10CFU/g: 2.5
[11]
  Cp: 28200 ng/mL

## CCOc1ccc2ccccc2c1C(=O)N[C@@H]1C(=O)N2[C@@H]1SC(C)(C)[C@@H]2C(=O)O [NAFCILLIN]
[12]
  MIC: 256 µg/mL (≈ 618 µM)

## CN[C@H](CC(C)C)C(=O)N[C@H]1C(=O)N[C@@H](CC(N)=O)C(=O)N[C@H]2C(=O)N[C@H]3C(=O)N[C@H](C(=O)N[C@H](C(=O)O)c4cc(O)cc(O)c4-c4cc3ccc4O)[C@H](O)c3ccc(c(Cl)c3)Oc3cc2cc(c3O[C@@H]2O[C@H](CO)[C@@H](O)[C@H](O)[C@H]2O[C@H]2C[C@](C)(N)[C@H](O)[C@H](C)O2)Oc2ccc(cc2Cl)[C@H]1O [VANCOMYCIN]
[13]
  Cp: 34000 ng/mL
[14]
  log10CFU/g: 3.1
[15]
  log10CFU/g: 3.3
[16]
  half-life: 1.33 h
[17]
  log10CFU/g: 5.9

Source: ChEMBL document CHEMBL1212779, “Ceftobiprole is superior to vancomycin, daptomycin, and linezolid for treatment of experimental endocarditis in rabbits caused by methicillin-resistant Staphylococcus aureus” (Antimicrob Agents Chemother, 2010)
